High-throughput results from PubChem BioAssay.
DENV2 CPE: inhibitors of DENV2 cytopathic effect, primary screen, cell-based, plate reader, single concentration; 350,000 tested, 1.7% active; DENV2-infected cells, cytopathic effect rescue; AID 651640, 2012; CPE inhibition, % at 9.99 µM; in the data active = CPE inhibition above about 20%, passing the limit was not always enough; inconclusive = no clear call, values can overlap the other calls; tested in BHK-21 cells
Xi reactivation: activators of inactive X chromosome reactivation, primary screen, imaging, XiGFP fibroblasts, GFP high-content imaging, set 2; activation, % at 7.58 µM; AID 743238, 2013; 360,000 tested, 0.055% active; XiGFP mouse fibroblasts, % GFP-positive cells imaging, 3 d; cells co-treated with 5-aza-dC sensitizer; scaled so ellipticine positive control = 100%;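 active = mean normalized replicate activation at least 10% and every replicate at or above 10%; inconclusive = only one of the two criteria met; inactive = mean below 10% and not all replicates reach 10%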
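Assay system – SV40-immortalized XiGFP fibroblast cells, line 68-5-11 · Buffer or medium – DMEM supplemented with 5-aza-dC as sensitizing agent · Dosing – one concentration, pinned · Benchmarks – positive control ellipticine, 6 µM final · Times – 3 days compound exposure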
C2C12 statin: suppressors of statin myotoxicity in C2C12 myotubes, primary screen, cell-based, single point, plate reader; C2C12 myotubes + simvastatin, ATP luminescence, 48 h; scaled: DMSO 0, geranylgeraniol control 100; rescue of ATP level, % at 7.49 µM; 330,000 tested, 0.78% active; AID 602340, 2012;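 active = mean ATP rescue above about 67%, or every replicate alone reaching that limit, limit read from the data, passing the limit was not always enough; inconclusive = no clear call, values can overlap the other calls; inactive = mean under the limit and some replicate under it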;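 also: myotubes were challenged with 10 µM simvastatin during compound exposure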
Cneo AK release: Cryptococcus neoformans cell lysis inducers, primary screen, AK release luminescence, single concentration | C. neoformans lysis, adenylate kinase release luminescence, 4 h; normalised: neutral wells 0, clomiphene wells 100 | lysis activity, % at 15 µM | 360,000 tested, 0.2% active;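 active = mean lysis activity across replicates of at least 80%, whatever share of replicates individually reach that level; inactive = mean lysis activity below 80%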
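Material: C. neoformans cells | Amount: Yeast cell density of 5 × 10^6 cells/mL | Medium: Fresh YPD growth medium | Dosing: Single dose | Times: Static 4 h at 37 °C with compound, 1 h detection | Detection: AK luminescence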
Each line names hits and unclear results; the compound was inactive in the other large screens; ! = a repeat was not active. A selection: hits, their analogues and other compounds. The true share with any hit is near 2.1%.

C[C@@H]1CCCCO[C@H](CN(C)Cc2ccc(Cl)c(Cl)c2)[C@H](C)CN([C@@H](C)CO)C(=O)c2cc(NC(=O)c3ccccc3)ccc2O1	DENV2 CPE 82 (no result: C2C12 statin)
O=C(CCN1CCCCC1)NCC[C@H]1CC[C@H](NC(=O)Nc2ccc(F)cc2)[C@H](CO)O1	none
C[C@@H]1CN([C@H](C)CO)C(=O)c2cc(NC(=O)Nc3cccc4ccccc34)ccc2O[C@@H]1CN(C)C(=O)Nc1ccc(F)cc1	DENV2 CPE 25
Cc1ccc(N(C(=O)C2CCC(=O)N2)C2(C(=O)NC3CCCCC3)CCCCC2)cc1 (stereo unspecified)	C2C12 statin 119.3 (no result: DENV2 CPE, Xi reactivation)
C[C@@H]1CN([C@H](C)CO)C(=O)Cc2cc(NC(=O)CCCCCC(=O)Nc3ccccc3N)ccc2O[C@@H]1CN(C)C(=O)Nc1ccc(C(F)(F)F)cc1	none
CCCNC(=O)N(C)C[C@H]1Oc2ncc(C#Cc3ccncc3)cc2C(=O)N([C@@H](C)CO)C[C@H]1C	none
COC(=O)C1=C(C)N(c2ccc(F)cc2)/C(=C/c2ccc(O)cc2)C1=O	C2C12 statin 115
C[C@@H]1CN([C@H](C)CO)C(=O)Cc2cc(NC(=O)CCCCCC(=O)Nc3ccccc3N)ccc2O[C@H]1CN(C)Cc1ccc2c(c1)OCO2	Cneo AK release 92
C[C@@H]1CCCCO[C@@H](CN(C)C(=O)Nc2ccc3c(c2)OCO3)[C@H](C)CN([C@@H](C)CO)C(=O)c2cc(NC(=O)CCCN(C)C)ccc2O1	none (no result: C2C12 statin)
O=C(C[C@@H]1C=C[C@@H](NS(=O)(=O)c2ccc(F)cc2)[C@H](CO)O1)NCc1ccccc1F	none (no result: C2C12 statin, Cneo AK release)
CN1C(=O)c2cc(NS(=O)(=O)c3ccccc3Cl)ccc2OC[C@H]2O[C@H](CC(=O)O)CC[C@@H]21	DENV2 CPE inconclusive
O=S(=O)(c1cccs1)N1CCCCN2[C@H](CO)[C@H](c3ccc(-c4ccccc4)cc3)[C@@H]2C1	DENV2 CPE 23
C/C=C/c1ccc([C@H]2[C@@H](CO)N(CC3CC3)C23CN(S(C)(=O)=O)C3)cc1	DENV2 CPE 51.2 (no result: C2C12 statin, Cneo AK release)
CC(C)NC(=O)Nc1ccc2c(c1)C(=O)N([C@H](C)CO)C[C@H](C)[C@H](CN(C)C(=O)CCC(F)(F)F)OCCCC[C@@H](C)O2	none (no result: DENV2 CPE, C2C12 statin, Cneo AK release)
COc1ccc2c3c([nH]c2c1)[C@H](CO)N(C(=O)C1CCCC1)CC31CCN(S(C)(=O)=O)CC1	none (no result: C2C12 statin, Cneo AK release)
Cc1ccccc1S(=O)(=O)N1CC(=O)N2[C@@H](CO)[C@@H](c3ccc(C#Cc4ccccc4)cc3)[C@@H]2C1	none (no result: C2C12 statin, Cneo AK release)
O=C(CN1CCOCC1)NCC[C@H]1CC[C@@H](NC(=O)Nc2ccccc2)[C@@H](CO)O1	none
Cc1ccc(S(=O)(=O)Nc2ccc3c(c2)CC(=O)N([C@@H](C)CO)C[C@@H](C)[C@@H](CN(C)Cc2ccc4c(c2)OCO4)O3)cc1	none
C[C@@H]1CCCCO[C@H](CN(C)Cc2ccncc2)[C@@H](C)CN([C@@H](C)CO)C(=O)c2cc(NC(=O)Nc3ccc4c(c3)OCO4)ccc2O1	DENV2 CPE 27.8 (no result: C2C12 statin)
COc1ccc(CN(C)C[C@@H]2Oc3ccc(NC(=O)Cc4cn(C)c5ccccc45)cc3CC(=O)N([C@@H](C)CO)C[C@@H]2C)cc1	none
CO[C@H]1CN(C)C(=O)c2cc(NS(=O)(=O)c3ccc(-c4ccccc4)cc3)ccc2OC[C@H](C)NC[C@@H]1C	DENV2 CPE 23
CC(C)NC(=O)Nc1ccc2c(c1)C(=O)N([C@@H](C)CO)C[C@H](C)[C@@H](CN(C)Cc1ccncc1)OCCCC[C@H](C)O2	none (no result: C2C12 statin)
Cn1cnc(S(=O)(=O)N[C@@H]2C=C[C@H](CC(=O)N3CCN(c4ccccc4)CC3)O[C@@H]2CO)c1	DENV2 CPE 93.9 (no result: C2C12 statin, Cneo AK release)
COCC(=O)N[C@H]1CC[C@@H](CC(=O)N2CCCCC2)O[C@@H]1CO	none
CCCNC(=O)N1CC2(CCN(CC3CC3)CC2)c2c([nH]c3cc(OC)ccc23)[C@@H]1CO	DENV2 CPE 24 (no result: C2C12 statin, Cneo AK release)
COc1ccc(N2CN=C3SCC(=O)N3C2)cc1	C2C12 statin 106 (no result: DENV2 CPE, Xi reactivation)
NC(=S)N/N=C/c1ccc(-c2cc(Cl)cc(Cl)c2)o1	none (no result: DENV2 CPE, Xi reactivation)
OC[C@H]1CC[C@@H]2O[C@H](CCc3ccc(-c4ccccc4)cc3)[C@@H](n3cc(C4CC4)nn3)C[C@@H]2O1	DENV2 CPE 52.9 (no result: Xi reactivation, C2C12 statin, Cneo AK release)
COc1ccc2c3c([nH]c2c1)[C@@H](CO)N(Cc1ccc(F)cc1)CC31CCN(C(=O)NC(C)C)CC1	none (no result: C2C12 statin, Cneo AK release)
C[C@@H]1CN([C@@H](C)CO)C(=O)c2cc(-c3cncnc3)cnc2O[C@H]1CN(C)C(=O)Cc1ccccc1	Cneo AK release 80 (no result: DENV2 CPE)
O=C(COc1ccc(CO)cc1Cl)Nc1ccc(F)cc1	none (no result: DENV2 CPE, Xi reactivation)
O=C(COc1ccccc1[N+](=O)[O-])N/N=C/c1ccc(OC(=O)c2ccco2)cc1	none (no result: C2C12 statin)
C[C@@H]1CCCCO[C@@H](CN(C)Cc2ccc(C(=O)O)cc2)[C@H](C)CN([C@H](C)CO)C(=O)c2cc(NS(C)(=O)=O)ccc2O1	none (no result: C2C12 statin)
Cc1ccccc1S(=O)(=O)N1C[C@@H](O)COC[C@@H]2O[C@H](CC(=O)N3CCCCC3)CC[C@H]21	DENV2 CPE 110
CC[C@H](C)C(=O)O[C@H]1C[C@@H](C)C=C2C=C[C@H](C)[C@H](CC[C@@H]3C[C@@H](O)CC(=O)O3)[C@H]21	DENV2 CPE 36!
CCOC(=O)C1(CCSC)NC(c2ccco2)C2C(=O)N(CC)C(=O)C21 (stereo unspecified)	C2C12 statin 104.3 (no result: DENV2 CPE, Xi reactivation)
O=C(O)C[C@H]1C[C@@H]2c3cc(NC(=O)Nc4ccccc4F)ccc3O[C@@H]2[C@@H](CO)O1	none
COc1ccc(CNC(=O)C2CCN(S(=O)(=O)c3ccc4c(c3)C(C)(C)C(=O)N4C)CC2)cc1	C2C12 statin 86
COc1ccc(NC(=O)CC2C(=O)N(c3cccc(OC)c3)C(=O)N2C(C)C)cc1 (stereo unspecified)	none
COC(=O)c1ccc2nc(-c3ccco3)c(Cc3ccsc3)n2c1	DENV2 CPE 68 (no result: C2C12 statin, Cneo AK release)
CCN1C(=O)[C@H]2[C@@H](c3ccc(OC)cc3)N3C(=O)CN(CCOC)C(=O)[C@@]3(Cc3ccccc3)[C@H]2C1=O	DENV2 CPE 65.7
Cc1noc(C)c1NC(=O)N(C)C[C@H]1Oc2c(cccc2N(C)C)C(=O)N([C@@H](C)CO)C[C@H]1C	none
O=C(N[C@H]1CC[C@@H](CCNS(=O)(=O)c2ccc(Cl)cc2)O[C@@H]1CO)c1ccccn1	DENV2 CPE 53
C[C@@H]1CN([C@@H](C)CO)C(=O)Cc2cc(NC(=O)Cc3cn(C)c4ccccc34)ccc2O[C@@H]1CN(C)C	none
